From ChEMBL document CHEMBL1777717, “Potent and selective oxindole-based vasopressin 1b receptor antagonists with improved pharmacokinetic properties” (Bioorg Med Chem Lett, 2011)
Calls of active or inactive are those of the source. No cut-off for these calls is given here.

Experiments:
Vasopressin V1b receptor = target: T1, Vasopressin V1b receptor (Homo sapiens, UniProt P47901); assay: Displacement of [3H]AVP from human vasopressin V1b receptor expressed in CHO cells by scintillation counting; assay type: cell-based
T1 sequence (P47901 whole entry): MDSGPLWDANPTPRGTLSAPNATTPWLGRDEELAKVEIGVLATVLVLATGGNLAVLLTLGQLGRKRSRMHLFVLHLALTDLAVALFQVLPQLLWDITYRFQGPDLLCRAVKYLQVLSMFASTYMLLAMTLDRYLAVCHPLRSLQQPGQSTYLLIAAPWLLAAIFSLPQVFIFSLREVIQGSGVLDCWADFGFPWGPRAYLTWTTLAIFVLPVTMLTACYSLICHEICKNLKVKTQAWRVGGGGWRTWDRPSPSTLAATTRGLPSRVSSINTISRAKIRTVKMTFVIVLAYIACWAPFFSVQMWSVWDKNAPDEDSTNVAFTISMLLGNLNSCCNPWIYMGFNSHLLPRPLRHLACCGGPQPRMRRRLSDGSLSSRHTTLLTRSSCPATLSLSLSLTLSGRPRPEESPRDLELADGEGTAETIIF

Vasopressin V1a receptor = Vasopressin V1a receptor (Homo sapiens, UniProt P37288); assay: Displacement of [3H]AVP from human vasopressin V1a receptor expressed in CHO cells by scintillation counting; assay type: cell-based
Method in brief: (§1)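 Ki from radioligand displacement at the human receptor, run per a previously published protocol; each value is the mean of at least two experiments.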

Vasopressin V2 receptor = Vasopressin V2 receptor (Homo sapiens, UniProt P30518); assay: Displacement of [3H]AVP from human vasopressin V2 receptor expressed in CHO cells by scintillation counting; assay type: cell-based; method in brief: as §1
Oxytocin receptor = target: T2, Oxytocin receptor (Homo sapiens, UniProt P30559); assay: Displacement of radiolabeled oxytocin from human oxytocin receptor expressed in CHO cells by scintillation counting; assay type: cell-based; method in brief: as §1
T2 sequence (P30559 whole entry): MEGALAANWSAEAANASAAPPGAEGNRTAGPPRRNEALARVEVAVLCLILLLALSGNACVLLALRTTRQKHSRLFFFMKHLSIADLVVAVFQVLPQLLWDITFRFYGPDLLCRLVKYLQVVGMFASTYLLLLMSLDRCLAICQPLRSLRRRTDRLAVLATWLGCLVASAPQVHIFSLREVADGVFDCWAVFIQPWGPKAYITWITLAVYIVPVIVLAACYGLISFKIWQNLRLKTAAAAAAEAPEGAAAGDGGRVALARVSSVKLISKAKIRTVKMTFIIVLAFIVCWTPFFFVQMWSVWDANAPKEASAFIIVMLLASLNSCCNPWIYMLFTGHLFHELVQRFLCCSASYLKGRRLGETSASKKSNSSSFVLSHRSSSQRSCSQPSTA

[1] = Intrinsic clearance in human liver microsomes measured up to 40 mins by HPLC-MS method; assay type: ADME, Microsome
Method in brief: (§2)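 Intrinsic clearance determined by liver microsome incubation using a previously published procedure, reported in µL/min/mg; each value is the mean of at least two experiments.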

[2] = Intrinsic clearance in rat liver microsomes measured up to 40 mins by HPLC-MS method; assay type: ADME, Microsome; method in brief: as §2
[3] = Terminal half life in rat at 2 mg/kg, iv; assay type: ADME, organism-based; design: dose 2 mg/kg, route intravenous; settings: in vivo, read-out: beta t1/2 (converted)
[4] = Volume of distribution at steady state in rat at 2 mg/kg, iv; assay type: ADME, organism-based; design: dose 2 mg/kg, route intravenous; settings: in vivo, read-out: Vdss
[5] = Clearance in rat plasma at 2 mg/kg, iv; assay type: ADME, organism-based; design: dose 2 mg/kg, route intravenous
[6] = Oral bioavailability in rat plasma at 10 mg/kg; assay type: ADME, organism-based
[7] = Ratio of AUC in brain to plasma in rat at 10 mg/kg, ip; assay type: ADME, organism-based; design: dose 10 mg/kg, route intraperitoneal; settings: brain and plasma, read-out: Ratio AUC
Homo sapiens [8] = species on record: Homo sapiens; assay: Selectivity ratio of Ki for human vasopressin V1b receptor over Ki for human vasopressin V1a receptor
Homo sapiens [9] = species on record: Homo sapiens; assay: Selectivity ratio of Ki for human vasopressin V1b receptor over Ki for human vasopressin V2 receptor
Homo sapiens [10] = species on record: Homo sapiens; assay: Selectivity ratio of Ki for human vasopressin V1b receptor over Ki for human oxytocin receptor
Rattus norvegicus = assay: Antidepressant activity in rat at 3 mg/kg, ip by forced swimming test; assay type: functional, organism-based; design: dose 3 mg/kg

Chain of Vasopressin V2 receptor (P30518 whole entry): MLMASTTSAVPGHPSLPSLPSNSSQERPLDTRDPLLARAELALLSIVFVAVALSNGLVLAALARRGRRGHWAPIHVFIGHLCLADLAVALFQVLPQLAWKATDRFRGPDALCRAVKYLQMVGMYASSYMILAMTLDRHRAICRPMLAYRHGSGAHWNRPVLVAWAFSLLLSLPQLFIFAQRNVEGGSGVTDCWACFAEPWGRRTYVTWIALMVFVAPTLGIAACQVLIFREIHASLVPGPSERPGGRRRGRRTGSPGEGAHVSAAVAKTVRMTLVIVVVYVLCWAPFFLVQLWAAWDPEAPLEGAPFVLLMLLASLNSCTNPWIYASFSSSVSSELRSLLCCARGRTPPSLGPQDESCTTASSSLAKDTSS
Chain of Vasopressin V1a receptor (P37288 whole entry): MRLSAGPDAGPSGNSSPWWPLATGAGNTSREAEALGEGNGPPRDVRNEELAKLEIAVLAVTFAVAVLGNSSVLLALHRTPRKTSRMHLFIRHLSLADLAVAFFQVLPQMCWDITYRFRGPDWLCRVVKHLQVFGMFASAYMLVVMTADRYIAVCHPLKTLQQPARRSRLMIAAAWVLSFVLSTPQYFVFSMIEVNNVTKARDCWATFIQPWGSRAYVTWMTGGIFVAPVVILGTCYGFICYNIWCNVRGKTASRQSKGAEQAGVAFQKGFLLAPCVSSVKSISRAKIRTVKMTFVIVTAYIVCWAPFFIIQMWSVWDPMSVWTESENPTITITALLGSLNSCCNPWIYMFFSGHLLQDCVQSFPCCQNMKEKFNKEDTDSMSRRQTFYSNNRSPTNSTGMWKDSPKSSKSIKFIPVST

Row | Compound | Ki (Vasopressin V1b receptor) | Ki (Vasopressin V1a receptor) | Ki (Vasopressin V2 receptor) | Ki (Oxytocin receptor) | microsomal CLint [1] | microsomal CLint [2] | half-life [3] | Vd [4] | clearance [5] | bioavailability [6] | Kp [7] | Ratio Ki (Homo sapiens [8]) | Ratio Ki (Homo sapiens [9]) | Ratio Ki (Homo sapiens [10]) | Activity (Rattus norvegicus)
1 | COc1ccc(S(=O)(=O)N2C(=O)[C@@](c3cc(CN(C)C)ccc3OC)(N3CCC[C@H]3c3ncco3)c3cc(Cl)ccc32)cc1 | 2 nM | 289 nM | > 1000 nM | 115 nM | 204 µL/min/mg | 217 µL/min/mg |  |  |  |  |  |  |  |  | 
2 | COc1ccc(S(=O)(=O)N2C(=O)[C@@](c3cccnc3OC)(N3C[C@H](O)C[C@H]3C(=O)N(C)C)c3cc(Cl)ccc32)c(OC)c1 | 1.3 nM | 55 nM | 618 nM | 42 nM | 323 µL/min/mg | 446 µL/min/mg |  |  |  |  |  |  |  |  | 
3 | COc1ccc(S(=O)(=O)N2C(=O)[C@@](c3cccnc3OC)(N3CCCC3c3cccs3)c3cc(Cl)ccc32)c(OC)c1 (mixture of isomers) | > 10000 nM |  |  |  |  |  |  |  |  |  |  |  |  |  | 
4 | COc1ccc(S(=O)(=O)N2C(=O)[C@@](c3ccccc3OC)(N3C[C@H](O)C[C@H]3C(=O)N(C)C)c3cc(Cl)ccc32)c(OC)c1 |  |  |  |  | 343 µL/min/mg | 432 µL/min/mg | 0.5 h | 2.8 L/kg | 86.7 mL/min/kg | 12% | 0.03 |  |  |  | 
5 | COc1ccc(S(=O)(=O)N2C(=O)[C@@](c3cnccc3OC)(N3C[C@H](O)C[C@H]3C(=O)N(C)C)c3cc(Cl)ccc32)c(OC)c1 | 2.1 nM | 49 nM | > 1000 nM |  | 158 µL/min/mg | 413 µL/min/mg |  |  |  |  |  |  |  |  | 
6 | COc1ccc(S(=O)(=O)N2C(=O)[C@@](c3cc(CN4CCCC4)ccc3OC)(N3CCC[C@H]3C(=O)N(C)C)c3cc(Cl)ccc32)cc1 | 0.03 nM | 10 nM | > 1000 nM | 17 nM | 506 µL/min/mg | 101 µL/min/mg |  |  |  |  |  | > 100 | > 100 | > 100 | 
7 | COc1ccc(S(=O)(=O)N2C(=O)[C@@](c3cccnc3OC)(N3CCC[C@H]3C(=O)N(C)C)c3cc(Cl)ccc32)c(OC)c1 | 3.8 nM | 219 nM | > 1000 nM | 62 nM | 359 µL/min/mg | 446 µL/min/mg |  |  |  |  |  |  |  |  | 
8 | COc1ccc(S(=O)(=O)N2C(=O)[C@@](c3cccnc3OC)(N3CCCC3c3ccccc3)c3cc(Cl)ccc32)c(OC)c1 (mixture of isomers) | > 10000 nM |  |  |  |  |  |  |  |  |  |  |  |  |  | 
9 | COc1ccc(S(=O)(=O)N2C(=O)[C@@](c3ccc(CN4CCCC4)cc3OC)(N3CCC[C@H]3C(=O)N(C)C)c3cc(Cl)ccc32)cc1 | 0.08 nM | 101 nM | > 1000 nM | 28 nM | 127 µL/min/mg | 106 µL/min/mg |  |  |  |  |  | > 100 | > 100 | > 100 | 
10 | COc1ccc(S(=O)(=O)N2C(=O)[C@@](c3cccnc3OC)(N3CCCC3c3ncco3)c3cc(Cl)ccc32)c(OC)c1 (mixture of isomers) | 101 nM |  |  |  |  |  |  |  |  |  |  |  |  |  | 
11 | COc1ccc(S(=O)(=O)N2C(=O)[C@@](c3cccnc3OC)(N3CCCC3c3nccs3)c3cc(Cl)ccc32)c(OC)c1 (mixture of isomers) | 276 nM |  |  |  | 373 µL/min/mg | 476 µL/min/mg |  |  |  |  |  |  |  |  | 
12 | COc1ccc(S(=O)(=O)N2C(=O)[C@@](c3cc(CN4CCN(C)CC4)ccc3OC)(N3CCC[C@H]3c3ncco3)c3cc(Cl)ccc32)cc1 | 1.3 nM | 231 nM | > 1000 nM | 89 nM | 76 µL/min/mg | 56 µL/min/mg |  |  |  |  |  |  |  |  | 
13 | COc1ccc(S(=O)(=O)N2C(=O)[C@@](c3ccc(CN4CCN(C)CC4)cc3OC)(N3CCC[C@H]3C(=O)N(C)C)c3cc(Cl)ccc32)cc1 | 0.04 nM | 15 nM | > 1000 nM | 7 nM | 378 µL/min/mg | 56 µL/min/mg |  |  |  |  |  | > 100 | > 100 | > 100 | 
14 | COc1ccc(S(=O)(=O)N2C(=O)[C@@](c3cc(CN4CCCC4)ccc3OC)(N3CCC[C@H]3c3ncco3)c3cc(Cl)ccc32)cc1 | 1.2 nM | 193 nM | > 1000 nM | 170 nM | 80 µL/min/mg | 164 µL/min/mg |  |  |  |  |  |  |  |  | 
15 | COc1ccc(S(=O)(=O)N2C(=O)[C@@](c3ccc(CN4CCCC4)cc3OC)(N3CCC[C@H]3C(=O)N(C)C)c3cc(Cl)ccc32)c(OC)c1 | 0.81 nM | > 1000 nM | > 1000 nM | 45 nM | 155 µL/min/mg | 117 µL/min/mg |  |  |  |  |  |  |  |  | 
16 | COc1ccc(S(=O)(=O)N2C(=O)[C@@](c3cccnc3OC)(N3CCCC3c3ccccn3)c3cc(Cl)ccc32)c(OC)c1 (mixture of isomers) | 786 nM |  |  |  | 183 µL/min/mg | 702 µL/min/mg |  |  |  |  |  |  |  |  | 
17 | COc1ccc(S(=O)(=O)N2C(=O)[C@@](c3cc(CN4CCCC4)ccc3OC)(N3CCC[C@H]3C(=O)N(C)C)c3cc(Cl)ccc32)c(OC)c1 | 0.26 nM | 74 nM | > 1000 nM | 29 nM | 394 µL/min/mg | 148 µL/min/mg |  |  |  |  |  |  |  |  | 
18 | COc1ccc(S(=O)(=O)N2C(=O)[C@@](c3cnc(OC)nc3OC)(N3C[C@H](O)C[C@H]3C(=O)N(C)C)c3cc(Cl)ccc32)c(OC)c1 | 5.6 nM | 173 nM | 636 nM | 45 nM | 203 µL/min/mg | 366 µL/min/mg |  |  |  |  |  |  |  |  | 
19 | COc1ccc(S(=O)(=O)N2C(=O)[C@@](c3cc(CN4CCN(C)CC4)ccc3OC)(N3CCC[C@H]3C(=O)N(C)C)c3cc(Cl)ccc32)cc1 | 0.03 nM | 13 nM | > 1000 nM | 20 nM | 414 µL/min/mg | 78 µL/min/mg |  |  |  |  |  | > 100 | > 100 | > 100 | 
20 | COc1ccc(S(=O)(=O)N2C(=O)[C@@](c3cccnc3OC)(N3CCC[C@H]3c3ncco3)c3cc(Cl)ccc32)cc1 | 20 nM |  |  |  | 75 µL/min/mg | 356 µL/min/mg |  |  |  |  |  |  |  |  | 
21 | COc1ccc(S(=O)(=O)N2C(=O)[C@@](c3nccnc3OC)(N3C[C@H](O)C[C@H]3C(=O)N(C)C)c3cc(Cl)ccc32)c(OC)c1 | 26 nM | 500 nM | > 1000 nM | 271 nM | 302 µL/min/mg | 1030 µL/min/mg |  |  |  |  |  |  |  |  | 
22 | CNCc1ccc(OC)c([C@@]2(N3CCC[C@H]3c3ncco3)C(=O)N(S(=O)(=O)c3ccc(OC)cc3)c3ccc(Cl)cc32)c1 | 3.9 nM | 243 nM | > 1000 nM | 135 nM | 64 µL/min/mg | 62 µL/min/mg | 3.3 h | 13 L/kg | 50 mL/min/kg | 68% | 0.31 |  |  |  | Active
